Data published in ChEMBL document CHEMBL2396589, “Remarkable antioxidant properties of a series of hydroxy-3-arylcoumarins” (Bioorg Med Chem, 2013).

Key:
[1] = Antioxidant activity assessed as hydroxyl radical scavenging activity at 4 mM after 5 mins by ESR spectrometric analysis; assay type: functional
Outline: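 Hydroxyl radicals came from a non-catalytic Fenton-type system: DMF, NaOH (3 mM), DMPO spin trap (30 mM final) and 30% H2O2, with compound at 4 mM final. The DMPO-OH adduct was read by X-band ESR (9.7 GHz) at room temperature 5 min after mixing. A control without antioxidant was included. Values are given as % scavenging.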

[2] = Antioxidant activity assessed as superoxide radical scavenging activity at 30 uM by cyclic voltammetric analysis; assay type: functional
Outline: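 Cyclic voltammetry was run at room temperature with a three-electrode cell in DMSO, with compound at 30 µM final. Scavenging (%) was calculated as [(Ipc blank − Ipc aox)/Ipc blank] × 100 from the cathodic peak current without and with compound. Three replicates; significance was set at p < 0.05.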

[3] = Antioxidant activity assessed as inhibition of AAPH-induced peroxyl radical formation at 0.3 to 2 uM preincubated for 15 mins followed by AAPH addition measured every 1 min for 120 mins by ORAC-FL assay relative to trolox; assay type: functional
Outline: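 Fluorescein (70 nM final) and compound (0.3–2 µM, in methanol) were mixed in 75 mM sodium phosphate pH 7.4 and pre-incubated 15 min at 37 °C. AAPH (18 mM final) was then added. Fluorescence (ex 485, em 528 nm) was read every minute for 120 min. Net AUC was taken after subtracting a methanol blank and expressed relative to trolox. Triplicates, at least three independent assays.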

[4] = test system: Radical scavenging activity; assay: Antioxidant activity assessed as DPPH radical scavenging activity at 1 mM after 5 mins by ESR spectrometric analysis; assay type: functional
Outline: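 Reaction mixtures held DPPH and test compound, each at 1.0 mM, both made up in acetonitrile. A control lacked compound. ESR signal was recorded 5 min after mixing at 9.81 GHz with 20 mW microwave power, 0.95 G modulation amplitude and 59 db receiver gain. Values are given as % DPPH scavenging.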

[5] = Antioxidant activity assessed as inhibition of AAPH-induced peroxyl radical formation by ORAC-FL assay relative to trolox; assay type: functional
Outline: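 Peroxyl scavenging in 75 mM sodium phosphate buffer pH 7.4 with fluorescein (70 nM final), using test compounds in methanol from 0.3 to 2 units. The mix was pre-incubated 15 min at 37 °C, then AAPH (18 mM final) was added. Fluorescence (ex 485, em 528 nm) was read every 1 min for 120 min. Net AUC was taken against a methanol blank and expressed relative to trolox standards. Triplicates, ≥3 independent runs.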

[6] = test system: Radical scavenging activity; assay: Antioxidant activity assessed as DPPH radical scavenging activity measured at 5 mins by ESR spectrometric analysis

SMILES	Activity [1] [%]	Activity [2] [%]	fold change (FC) [3]	Activity [4] [%]	fold change (FC) [5]	Activity [6] [%]
O=c1oc2c(O)cccc2cc1-c1ccc(O)cc1	100	71.5	13.5	65.9	–	–
Cc1ccc2oc(=O)c(-c3ccc(O)c(O)c3)cc2c1	6.05	28.9	5.3	28.3	–	–
Cc1ccc2oc(=O)c(-c3ccc(O)cc3)cc2c1	100	17.4	6.1	27.7	–	–
O=c1c(O)c(-c2ccc(O)c(O)c2)oc2cc(O)cc(O)c12	–	–	–	–	7.28	20
Cc1ccc(-c2cc3cccc(O)c3oc2=O)cc1	16	17.4	6.3	28.6	–	–
Oc1cc(O)c2c(c1)OC(c1ccc(O)c(O)c1)C(O)C2 (stereo not given)	–	–	–	–	6.76	44.5
Cc1ccc2oc(=O)c(-c3cccc(O)c3)cc2c1	5.2	17.5	6.7	3.4	–	–
Cc1cccc2cc(-c3ccc(O)c(O)c3)c(=O)oc12	100	77.3	5.7	66.7	–	–
Cc1cccc2cc(-c3cc(O)c(O)c(O)c3)c(=O)oc12	100	76.5	5.3	100	–	–
Cc1ccc2oc(=O)c(-c3ccccc3O)cc2c1	100	25	8.4	10.6	–	–
Cc1cccc2cc(-c3cc(O)cc(O)c3)c(=O)oc12	75	22.6	5.5	11.2	–	–
